According to ChEMBL document CHEMBL1641571, “Karavilagenin C derivatives as antimalarials” (Bioorg Med Chem, 2011):

What was measured:
[1] = Selectivity index, ratio of IC50 for human MCF7 cells to IC50 for chloroquine-sensitive Plasmodium falciparum 3D7; assay type: toxicity, cell-based; settings: read-out: Ratio IC50
[2] = test system: MCF7; experiment: Cytotoxicity against human MCF7 cells after 24 hrs by MTT assay; assay type: functional, cell-based; settings: MCF7, 24 h
How it was run: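 MCF-7 breast cancer cells grown in RPMI 1640 with 10% heat-inactivated horse serum, 2 mM L-glutamine and antibiotics, 5% CO2, 37 °C. 2 × 10^4 cells per well exposed to increasing compound concentrations for 24 h at 37 °C. MTT added (5 mg/mL stock), 4 h, then 10% SDS overnight. OD read at 550 nm (ref 630 nm). IC50 from growth inhibition; mean ± SD, three experiments.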

[3] = Selectivity index, ratio of IC50 for human MCF7 cells to IC50 for chloroquine-resistant Plasmodium falciparum Dd2; assay type: toxicity, cell-based; settings: read-out: Ratio IC50
[4] = test system: Plasmodium falciparum; experiment: Antimalarial activity against chloroquine-resistant Plasmodium falciparum Dd2 infected in erythrocytes after 48 hrs by SYBR Green 1-based fluorescence assay; assay type: functional, organism-based; settings: Dd2, 48 h
[5] = test system: Plasmodium falciparum; experiment: Antimalarial activity against chloroquine-sensitive Plasmodium falciparum 3D7 infected in erythrocytes after 48 hrs by SYBR Green 1-based fluorescence assay; assay type: functional, organism-based; settings: 3D7, 48 h

Row | SMILES | selectivity ratio [1] | IC50 [2] | selectivity ratio [3] | IC50 [4] | IC50 [5]
1 | CO[C@H]1C=C2[C@@H](CC[C@H](O)C2(C)C)[C@]2(C)C[C@@H](O)[C@]3(C)[C@@H]([C@H](C)C[C@@H](O)C=C(C)C)CC[C@@]3(C)[C@H]12 [CUCURBALSAMINOL C] | 0.8 | 43.3 µM | 0.6 | 67.6 µM | 52.7 µM
2 | CO[C@H]1C=C2[C@@H](CC[C@H](O)C2(C)C)[C@]2(C)CC[C@]3(C)[C@@H]([C@H](C)C[C@@H](O)C=C(C)C)CC[C@@]3(C)[C@H]12 [KARAVELAGENIN C] | 1.6 | 16.7 µM | 1.4 | 11.2 µM | 10.4 µM
3 | CO[C@H]1C=C2[C@@H](CC[C@H](O)C2(C)C)[C@]2(C)CC[C@]3(C)[C@@H]([C@H](C)C[C@H](C=C(C)C)OC(C)=O)CC[C@@]3(C)[C@H]12 [KARAVOATE A] | 3.4 | 22.9 µM | 2.5 | 9.2 µM | 6.7 µM
4 | CO[C@H]1C=C2[C@@H](CC[C@H](OC(C)=O)C2(C)C)[C@]2(C)CC[C@]3(C)[C@@H]([C@H](C)C[C@H](C=C(C)C)OC(C)=O)CC[C@@]3(C)[C@H]12 [KARAVOATE B] | 151 | 68.1 µM | 126 | 0.5 µM | 0.5 µM
5 | CCC(=O)O[C@@H](C=C(C)C)C[C@@H](C)[C@H]1CC[C@@]2(C)[C@@H]3[C@@H](OC)C=C4[C@@H](CC[C@H](O)C4(C)C)[C@]3(C)CC[C@]12C [KARAVOATE C] | 3.7 | 19.1 µM | 0.9 | 22 µM | 5.1 µM
6 | CCC(=O)O[C@H]1CC[C@@H]2C(=C[C@H](OC)[C@@H]3[C@@]2(C)CC[C@]2(C)[C@@H]([C@H](C)C[C@H](C=C(C)C)OC(=O)CC)CC[C@@]32C)C1(C)C [KARAVOATE D] | > 89 | > 133 µM | > 350 | 0.4 µM | 1.5 µM
7 | CCCC(=O)O[C@@H](C=C(C)C)C[C@@H](C)[C@H]1CC[C@@]2(C)[C@@H]3[C@@H](OC)C=C4[C@@H](CC[C@H](O)C4(C)C)[C@]3(C)CC[C@]12C [KARAVOATE E] | 20.8 | 73.8 µM | 116 | 0.6 µM | 3.5 µM
8 | CCCC(=O)O[C@H]1CC[C@@H]2C(=C[C@H](OC)[C@@H]3[C@@]2(C)CC[C@]2(C)[C@@H]([C@H](C)C[C@H](C=C(C)C)OC(=O)CCC)CC[C@@]32C)C1(C)C [KARAVOATE F] | > 19.4 | > 133 µM | > 15.8 | 8.4 µM | 6.9 µM
9 | CO[C@H]1C=C2[C@@H](CC[C@H](OC(=O)c3ccccc3)C2(C)C)[C@]2(C)CC[C@]3(C)[C@@H]([C@H](C)C[C@H](C=C(C)C)OC(=O)c4ccccc4)CC[C@@]3(C)[C@H]12 [KARAVOATE H] | > 3.7 | > 133 µM | > 4.4 | 30.5 µM | 36.4 µM
10 | CO[C@H]1C=C2[C@@H](CC[C@H](O)C2(C)C)[C@]2(C)CC[C@]3(C)[C@@H]([C@H](C)C[C@H](C=C(C)C)OC(=O)c4ccc([N+](=O)[O-])cc4)CC[C@@]3(C)[C@H]12 [KARAVOATE I] | > 51.4 | > 133 µM | > 296 | 0.5 µM | 2.6 µM
11 | CO[C@H]1C=C2[C@@H](CC[C@H](OC(=O)c3ccc([N+](=O)[O-])cc3)C2(C)C)[C@]2(C)CC[C@]3(C)[C@@H]([C@H](C)C[C@H](C=C(C)C)OC(=O)c4ccc([N+](=O)[O-])cc4)CC[C@@]3(C)[C@H]12 [KARAVOATE J] | > 7.2 | > 133 µM | > 6.43 | 20.7 µM | 18.6 µM
12 | CO[C@H]1C=C2[C@@H](CC[C@H](O)C2(C)C)[C@]2(C)CC[C@]3(C)[C@@H]([C@H](C)C[C@H](C=C(C)C)OC(=O)c4ccc(Cl)cc4)CC[C@@]3(C)[C@H]12 [KARAVOATE K] | > 10 | > 133 µM | > 5.7 | 23.3 µM | 13.3 µM
13 | CO[C@H]1C=C2[C@@H](CC[C@H](OC(=O)c3ccc(Cl)cc3)C2(C)C)[C@]2(C)CC[C@]3(C)[C@@H]([C@H](C)C[C@H](C=C(C)C)OC(=O)c4ccc(Cl)cc4)CC[C@@]3(C)[C@H]12 [KARAVOATE L] | > 5.9 | > 133 µM | > 2 | 66 µM | 22.5 µM
14 | COc1ccc(C(=O)O[C@@H](C=C(C)C)C[C@@H](C)[C@H]2CC[C@@]3(C)[C@@H]4[C@@H](OC)C=C5[C@@H](CC[C@H](O)C5(C)C)[C@]4(C)CC[C@]23C)cc1 [KARAVOATE M] | > 43.6 | > 133 µM | > 215 | 0.6 µM | 1.3 µM
15 | COc1ccc(C(=O)O[C@H]2CC[C@@H]3C(=C[C@H](OC)[C@@H]4[C@@]3(C)CC[C@]3(C)[C@@H]([C@H](C)C[C@H](C=C(C)C)OC(=O)c5ccc(OC)cc5)CC[C@@]43C)C2(C)C)cc1 [KARAVOATE N] | > 55.4 | > 133 µM | > 2.8 | 47.9 µM | 2.4 µM
16 | CO[C@H]1C=C2[C@@H](CC[C@H](O)C2(C)C)[C@]2(C)CC[C@]3(C)[C@@H]([C@H](C)C[C@H](C=C(C)C)OC(=O)/C=C/c4ccccc4)CC[C@@]3(C)[C@H]12 [KARAVOATE O] | > 20.3 | > 133 µM | > 5 | 26.7 µM | 6.6 µM
17 | CO[C@H]1C=C2[C@@H](CC[C@H](OC(=O)/C=C/c3ccccc3)C2(C)C)[C@]2(C)CC[C@]3(C)[C@@H]([C@H](C)C[C@H](C=C(C)C)OC(=O)/C=C/c4ccccc4)CC[C@@]3(C)[C@H]12 [KARAVOATE P] | > 2 | > 133 µM | > 2.4 | 56.6 µM | 65.2 µM
